Drawing on ChEMBL document CHEMBL1148012, “Synthesis, inhibition and binding of simple non-nitrogen inhibitors of monoamine transporters” (Bioorg Med Chem, 2007), this text covers Ki for 48 compounds.

The target in assay [1] is T1, Sodium-dependent noradrenaline transporter (Homo sapiens, UniProt P23975). The experiment in a line: Displacement of [125I]RTI55 from human NET expressed in COS1 cell membrane. Type of assay: cell membranes, COS-1.
Assay [2] concerns the target T2, Sodium-dependent dopamine transporter (Homo sapiens, UniProt Q01959). The experiment in a line: Displacement of [125I]RTI55 from human DAT expressed in COS1 cell membrane. In kind it is cell membranes, COS-1. The method in brief:
(§1)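 Membranes from COS-1 cells stably transfected with hDAT or hSERT (pIRES, blasticidin selection), homogenised and washed, resuspended in PBSCM. Filtration onto PEI-soaked GF/B filters, scintillation counting.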

For assay [3], the target named is T2, Sodium-dependent dopamine transporter. Nature of the assay: Inhibition of [3H]DA uptake in human DAT expressed in COS1 cell membrane. In kind it is functional, cell-based, COS-1. The essentials:
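Intact COS-1 cells stably expressing hDAT, grown two days at 37 °C, washed in PBSCM pH 7.4. Drug dilutions preincubated 30 min, then 30–100 nM [3H]DA added with drug. Uptake 10 min at 20 °C, stopped by aspiration and washing. Accumulated radioactivity counted after solubilising cells in scintillant. IC50 determined.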

For assay [4], the target named is T3, Sodium-dependent serotonin transporter (Homo sapiens, UniProt P31645). Nature of the assay: Displacement of [125I]RTI55 from human SERT expressed in COS1 cell membrane. In kind it is cell membranes, COS-1. The method in brief:
as §1
A general note: In a radioligand displacement assay an active substance lowers the binding of a labelled ligand.

For assay [5], the target named is T1, Sodium-dependent noradrenaline transporter. The experiment in a line: Inhibition of [3H]DA uptake in human NET expressed in COS1 cell membrane. Type of assay: functional, cell-based, COS-1.
The target in assay [6] is T3, Sodium-dependent serotonin transporter. The experiment in a line: Inhibition of [3H]SER uptake in human SERT expressed in COS1 cell membrane. In kind it is functional, cell-based, COS-1. The method in brief: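 Intact COS-1 cells stably expressing hSERT, grown two days at 37 °C, washed in PBSCM pH 7.4. Drug dilutions preincubated 30 min, then 30–100 nM [3H]5-HT added with drug. Uptake 10 min at 20 °C, stopped by aspiration and washing. Accumulated radioactivity counted after solubilising cells in scintillant. IC50 determined.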

Structures are written as SMILES.

T2 sequence (Q01959 whole entry): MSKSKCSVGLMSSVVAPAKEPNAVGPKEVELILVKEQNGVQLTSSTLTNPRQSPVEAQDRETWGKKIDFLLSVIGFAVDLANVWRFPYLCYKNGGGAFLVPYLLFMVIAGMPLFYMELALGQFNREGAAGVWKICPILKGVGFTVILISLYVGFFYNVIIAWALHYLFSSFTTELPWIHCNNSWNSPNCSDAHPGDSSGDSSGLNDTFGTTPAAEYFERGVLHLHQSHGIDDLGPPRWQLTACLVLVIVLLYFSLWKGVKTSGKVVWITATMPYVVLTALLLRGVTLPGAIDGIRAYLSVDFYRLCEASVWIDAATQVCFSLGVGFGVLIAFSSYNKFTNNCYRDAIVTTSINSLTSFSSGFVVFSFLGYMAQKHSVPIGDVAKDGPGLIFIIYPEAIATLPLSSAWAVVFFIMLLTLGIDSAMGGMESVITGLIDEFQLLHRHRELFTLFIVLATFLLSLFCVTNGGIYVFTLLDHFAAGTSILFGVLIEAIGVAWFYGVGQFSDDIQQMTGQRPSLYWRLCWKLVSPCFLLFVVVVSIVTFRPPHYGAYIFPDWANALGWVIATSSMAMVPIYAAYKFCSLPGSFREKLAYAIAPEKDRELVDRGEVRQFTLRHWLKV
T3 sequence (P31645 whole entry): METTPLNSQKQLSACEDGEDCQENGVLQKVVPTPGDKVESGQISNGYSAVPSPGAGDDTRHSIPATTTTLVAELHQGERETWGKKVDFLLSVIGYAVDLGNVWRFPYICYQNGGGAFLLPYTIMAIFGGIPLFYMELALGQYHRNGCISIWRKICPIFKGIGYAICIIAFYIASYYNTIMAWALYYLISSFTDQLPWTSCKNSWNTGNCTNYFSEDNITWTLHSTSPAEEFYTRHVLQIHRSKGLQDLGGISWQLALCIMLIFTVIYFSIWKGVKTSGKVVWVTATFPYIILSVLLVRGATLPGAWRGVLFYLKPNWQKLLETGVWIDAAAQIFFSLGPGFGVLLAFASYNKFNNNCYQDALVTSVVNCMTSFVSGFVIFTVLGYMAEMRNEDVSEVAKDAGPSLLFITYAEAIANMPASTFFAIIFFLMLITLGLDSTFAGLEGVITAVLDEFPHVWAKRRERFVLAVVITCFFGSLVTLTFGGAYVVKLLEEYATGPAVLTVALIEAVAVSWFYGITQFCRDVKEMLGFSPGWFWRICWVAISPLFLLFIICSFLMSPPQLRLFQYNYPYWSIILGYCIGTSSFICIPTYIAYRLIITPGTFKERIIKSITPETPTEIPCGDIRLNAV
T1 sequence (P23975 whole entry): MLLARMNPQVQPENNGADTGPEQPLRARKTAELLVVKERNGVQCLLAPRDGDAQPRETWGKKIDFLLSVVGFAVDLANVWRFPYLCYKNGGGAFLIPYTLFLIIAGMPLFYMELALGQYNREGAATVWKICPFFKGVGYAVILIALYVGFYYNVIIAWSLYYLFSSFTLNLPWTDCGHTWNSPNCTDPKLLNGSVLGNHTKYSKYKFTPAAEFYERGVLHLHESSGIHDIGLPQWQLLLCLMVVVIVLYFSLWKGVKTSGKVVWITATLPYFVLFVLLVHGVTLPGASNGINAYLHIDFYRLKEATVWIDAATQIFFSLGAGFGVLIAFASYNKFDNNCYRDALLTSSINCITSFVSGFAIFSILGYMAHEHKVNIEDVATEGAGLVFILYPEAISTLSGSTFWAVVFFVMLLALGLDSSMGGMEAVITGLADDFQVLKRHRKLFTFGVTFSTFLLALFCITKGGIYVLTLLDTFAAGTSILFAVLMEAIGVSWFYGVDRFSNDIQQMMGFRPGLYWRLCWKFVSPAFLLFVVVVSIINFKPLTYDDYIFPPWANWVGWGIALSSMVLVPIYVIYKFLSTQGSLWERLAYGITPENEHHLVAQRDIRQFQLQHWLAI

Broadly, the Ki is a measure of affinity in units of concentration, obtained from inhibition or displacement. Low readings indicate tighter binding, high ones weaker binding. As for `COC(=O)[C@@H]1CN(C)CC[C@@H]1c1ccc(Cl)c(Cl)c1` (stereo in doubt; 3a), the Ki worked out at 3.91 µM in assay [1] and 0.322 µM in assay [2].

In the case of `COC(=O)C1=C(c2ccc(Cl)c(Cl)c2)CCCCC1`, the Ki in assay [1] amounted to 15 µM; in assay [2], 1.36 µM; in assay [3], 0.515 µM; in assay [4], 149 µM; in assay [5], 4.72 µM.

Regarding `COC(=O)C1=C(c2ccc(C(C)(C)C)cc2)CCCCC1`, the Ki in assay [1] came out at 62 µM; in assay [2] it was 884 µM; in assay [4], 1040 µM.

On to `COC(=O)C1=C(c2ccc(C(C)(C)C)cc2)CCC1`, for which the Ki in assay [1] came to 789 µM; in assay [2], 302 µM; in assay [4] it was 1460 µM.

For the compound `COC(=O)C1=C(c2ccc(O)cc2)CCCC1`, the Ki in assay [1] was 675 µM; in assay [2] it was 231 µM; in assay [4] it was 573 µM; in assay [5], 499 µM.

Turning to `COC(=O)C1=C(c2ccccc2)CCCC1`, the Ki in assay [1] amounted to 2500 µM; in assay [2], 630 µM; in assay [4], 668 µM.

For the compound `COC(=O)C1=C(c2ccc(Cl)c(Cl)c2)CCC1`, the Ki in assay [1] was found to be 11 µM; in assay [2], 1.9 µM; in assay [3], 5.5 µM; in assay [4], 785 µM; in assay [5], 28 µM.

For the compound `COC(=O)C1=C(c2ccc(Cl)cc2)CCCCC1`, the Ki in assay [1] is 84 µM; in assay [2] it was 15 µM; in assay [3], 2.2 µM; in assay [4], 706 µM; in assay [5] it was 20 µM.

Regarding `COC(=O)C1=C(c2ccc(Cl)cc2)CCC1`, the Ki in assay [1] is 420 µM; in assay [2], 18 µM; in assay [3], 2.1 µM; in assay [4] it was 2840 µM; in assay [5] it was 178 µM.

On to `COC(=O)C1=C(c2ccc(C(C)(C)C)cc2)CCCC1`, for which the Ki in assay [1] is 1100 µM; in assay [2], 605 µM; in assay [4] it was 2250 µM.

For `COC(=O)[C@@H]1CCCC[C@@H]1c1ccc(C(C)(C)C)cc1`, the Ki came to 675 µM in assay [1], 766 µM in assay [2] and 9120 µM in assay [4].

As for `COC(=O)[C@@H]1CCCC[C@@H]1c1ccccc1`, the Ki in assay [1] is 1360 µM; in assay [2], 975 µM; in assay [4] it was 1510 µM.

Turning to `COC(=O)C1=C(c2cccc(Cl)c2)CCCCC1`, the Ki in assay [1] is 85 µM; in assay [2] it was 22 µM; in assay [3], 3.78 µM; in assay [4], 463 µM.

`COC(=O)[C@@H]1CCCCC[C@@H]1c1ccc(C(C)(C)C)cc1`: the results for the Ki in assay [1], in assay [2] and in assay [4] were 94 µM, 1140 µM and 1800 µM, respectively.

Take `COC(=O)[C@@H]1CN(C)CC[C@@H]1c1ccccc1` (racemic): the Ki in assay [1] was determined as 35.2 µM; in assay [2], 8.51 µM; in assay [4], 27 µM.

Take `CCOC(=O)C1=C(c2cccc([N+](=O)[O-])c2)CCNC1`: the Ki was 10 µM in assay [1], 20.6 µM in assay [2] and 3 µM in assay [4].

Consider `CCOC(=O)C1=C(c2ccc(Cl)c(Cl)c2)CCNC1`, for which the Ki worked out at 2.5 µM in assay [1], 0.922 µM in assay [2] and 0.217 µM in assay [4].

For `COC(=O)C1=C(c2ccc([N+](=O)[O-])cc2)CCC1`, the results for the Ki in assay [1], in assay [2] and in assay [4] were 111 µM, 6.54 µM and 1140 µM, respectively.

For the compound `COC(=O)C1=C(c2ccc(OC)cc2)CCC1`, the Ki in assay [1] was found to be 550 µM; in assay [2] it was 140 µM; in assay [3], 6.3 µM; in assay [4], 2690 µM; in assay [5], 1390 µM.

In the case of `COC(=O)C1=C(c2ccc(C(F)(F)F)cc2)CCCC1`, the Ki in assay [1] worked out at 2020 µM; in assay [2] it was 590 µM; in assay [4] it was 4710 µM.

As to `COC(=O)C1=C(c2ccc(-c3ccccc3)cc2)CCCC1`, the Ki in assay [1] turned out to be 215 µM; in assay [2], 264 µM; in assay [4] it was 841 µM.

As to `COC(=O)[C@@H]1CN(C)CC[C@@H]1c1ccc(I)cc1` (racemic), the figures for the Ki in assay [1], in assay [2] and in assay [4] were 0.855 µM, 0.323 µM and 0.287 µM, respectively.

As to `COC(=O)[C@H]1[C@@H](c2ccc(I)cc2)C[C@H]2CC[C@@H]1N2C` [IODINE 2BETA-CARBOMETHOXY-3BETA-(4 IODOPHENYL)-TROPANE], the Ki in assay [1] is 0.034 µM; in assay [2], 0.004 µM; in assay [3] it was 0.009 µM; in assay [4], 0.006 µM; in assay [6], 0.004 µM; in assay [5], 0.01 µM.

On to `COC(=O)C1=C(c2ccc3ccccc3c2)CCCCC1`, for which the Ki in assay [1] was found to be 68 µM; in assay [2], 392 µM; in assay [4], 532 µM.

For `CCOC(=O)C1=C(c2ccc3ccccc3c2)CCNC1`, the values for the Ki in assay [1], in assay [2] and in assay [4] were 0.268 µM, 0.079 µM and 0.44 µM, respectively.

On to `COC(=O)C1=C(c2ccc3ccccc3c2)CCC1`, for which the Ki in assay [1] worked out at 39 µM; in assay [2], 4.1 µM; in assay [3], 7 µM; in assay [4] it was 417 µM; in assay [5], 26 µM.

`COC(=O)[C@@H]1CCCC[C@@H]1c1ccc(OC(F)(F)F)cc1`: the Ki in assay [1] turned out to be 719 µM; in assay [2], 1180 µM; in assay [4], 605 µM.

For `COC(=O)[C@@H]1CCCCC[C@@H]1c1ccc(-c2ccccc2)cc1`, the values for the Ki in assay [1], in assay [2] and in assay [4] were 51 µM, 313 µM and 73 µM, respectively.

With `COC(=O)C1=C(c2ccc(Cl)c(Cl)c2)CCCC1`, the Ki was determined as 14 µM in assay [1]; 2.1 µM in assay [2]; 0.625 µM in assay [3]; 228 µM in assay [4]; 4.9 µM in assay [5].

Turning to `COC(=O)C1=C(c2ccc(-c3ccccc3)cc2)CCCCC1`, the Ki was found to be 13 µM in assay [1]; 2 µM in assay [2]; 0.81 µM in assay [3]; 32 µM in assay [4]; 3.9 µM in assay [5].

In the case of `COC(=O)[C@@H]1CCCC[C@@H]1c1ccc(-c2ccccc2)cc1`, the Ki in assay [1] amounted to 658 µM; in assay [2] it was 830 µM; in assay [4], 390 µM.

Regarding `C/C=C/C1=C(c2ccc(Cl)c(Cl)c2)CCCC1`, the Ki in assay [1] worked out at 255 µM; in assay [2] it was 11 µM; in assay [3], 42 µM; in assay [4], 381 µM.

Regarding `COC(=O)[C@@H]1CN(C)CC[C@H]1c1ccc(I)cc1` (racemic), the Ki in assay [1] is 2.3 µM; in assay [2], 1.25 µM; in assay [4], 2.81 µM.

Regarding `COC(=O)C1=C(c2ccc(Cl)cc2)CCCC1`, the Ki is 993 µM in assay [1]; 85 µM in assay [2]; 0.589 µM in assay [3]; 1860 µM in assay [4]; 314 µM in assay [5].

Regarding `COC(=O)C1=C(c2cccc(C(F)(F)F)c2)CCCC1`, the Ki in assay [1] worked out at 2110 µM; in assay [2], 1050 µM; in assay [4] it was 5020 µM.

As for `COC(=O)C1=C(c2cccc([N+](=O)[O-])c2)CCCC1`, the Ki was determined as 121 µM in assay [1], 239 µM in assay [2] and 28.7 µM in assay [4].

Regarding `COC(=O)C1=C(c2ccc3ccccc3c2)CCCC1`, the Ki is 81 µM in assay [1]; 12 µM in assay [2]; 1.5 µM in assay [3]; 109 µM in assay [4]; 10 µM in assay [5].

For `COC(=O)C1=C(c2cccc(Cl)c2)CCCC1`, the Ki in assay [1] was found to be 339 µM; in assay [2] it was 22 µM; in assay [3], 26 µM; in assay [4] it was 1180 µM; in assay [5], 871 µM.

Take `COC(=O)[C@@H]1CN(C)CC[C@H]1c1ccccc1` (racemic): the Ki was 36.3 µM in assay [1], 17.4 µM in assay [2] and 46.7 µM in assay [4].

For `COC(=O)C1=C(c2cccc(N)c2)CCC1`, the Ki in assay [1] is 1320 µM; in assay [2], 875 µM; in assay [3] it was 121 µM; in assay [4], 1950 µM; in assay [6] it was 2900 µM; in assay [5], 247 µM.

As for `COC(=O)C1=C(c2cccc(Cl)c2)CCC1`, the Ki in assay [1] worked out at 470 µM; in assay [2] it was 34 µM; in assay [3] it was 3.3 µM; in assay [4] it was 2240 µM; in assay [5], 285 µM.

As to `COC(=O)[C@@H]1CN(C)CC[C@@H]1c1ccc(Cl)c(Cl)c1` (stereo in doubt), the Ki in assay [1] is 41.6 µM; in assay [2], 59.4 µM.

`COC(=O)[C@@H]1CCCC[C@@H]1c1ccc(C(F)(F)F)cc1`: the Ki in assay [1] was determined as 439 µM; in assay [2], 222 µM; in assay [4] it was 185 µM.

Take `COC(=O)C1=C(c2ccc(OC(F)(F)F)cc2)CCC1`: the Ki in assay [1] was 2880 µM; in assay [2] it was 2650 µM; in assay [4], 3800 µM.

`COC(=O)C1=C(c2ccc(S(C)(=O)=O)cc2)CCC1` gave a Ki in assay [4] of 3390 µM.

Regarding `COC(=O)[C@@H]1CCCC[C@@H]1c1cccc(C(F)(F)F)c1`, the Ki in assay [1] turned out to be 991 µM; in assay [2], 569 µM; in assay [4], 1910 µM.

On to `COC(=O)c1ccccc1-c1ccc2ccccc2c1`, for which the Ki in assay [1] came out at 46.7 µM; in assay [2], 4.06 µM; in assay [4], 620 µM.

For the compound `COC(=O)C1=C(c2ccc(OC(F)(F)F)cc2)CCCC1`, the Ki in assay [1] was 2540 µM; in assay [2] it was 1660 µM; in assay [4] it was 4680 µM.
